# Data published in ChEMBL document CHEMBL3588792, “Selective Acetamidine-Based Nitric Oxide Synthase Inhibitors: Synthesis, Docking, and Biological Studies” (ACS Med Chem Lett, 2015).
# Calls of active or inactive are those of the source. The calls are words filed in the database; no cut-off is given here.
# Assays:
# [1] = biological target: T1, Nitric oxide synthase, inducible (Mus musculus, UniProt P29477); test: Inhibition of mouse recombinant iNOS using [3H]L-arginine substrate assessed as formation of [3H]L-citruline by liquid scintillation counting analysis
# T1 sequence (P29477 whole entry): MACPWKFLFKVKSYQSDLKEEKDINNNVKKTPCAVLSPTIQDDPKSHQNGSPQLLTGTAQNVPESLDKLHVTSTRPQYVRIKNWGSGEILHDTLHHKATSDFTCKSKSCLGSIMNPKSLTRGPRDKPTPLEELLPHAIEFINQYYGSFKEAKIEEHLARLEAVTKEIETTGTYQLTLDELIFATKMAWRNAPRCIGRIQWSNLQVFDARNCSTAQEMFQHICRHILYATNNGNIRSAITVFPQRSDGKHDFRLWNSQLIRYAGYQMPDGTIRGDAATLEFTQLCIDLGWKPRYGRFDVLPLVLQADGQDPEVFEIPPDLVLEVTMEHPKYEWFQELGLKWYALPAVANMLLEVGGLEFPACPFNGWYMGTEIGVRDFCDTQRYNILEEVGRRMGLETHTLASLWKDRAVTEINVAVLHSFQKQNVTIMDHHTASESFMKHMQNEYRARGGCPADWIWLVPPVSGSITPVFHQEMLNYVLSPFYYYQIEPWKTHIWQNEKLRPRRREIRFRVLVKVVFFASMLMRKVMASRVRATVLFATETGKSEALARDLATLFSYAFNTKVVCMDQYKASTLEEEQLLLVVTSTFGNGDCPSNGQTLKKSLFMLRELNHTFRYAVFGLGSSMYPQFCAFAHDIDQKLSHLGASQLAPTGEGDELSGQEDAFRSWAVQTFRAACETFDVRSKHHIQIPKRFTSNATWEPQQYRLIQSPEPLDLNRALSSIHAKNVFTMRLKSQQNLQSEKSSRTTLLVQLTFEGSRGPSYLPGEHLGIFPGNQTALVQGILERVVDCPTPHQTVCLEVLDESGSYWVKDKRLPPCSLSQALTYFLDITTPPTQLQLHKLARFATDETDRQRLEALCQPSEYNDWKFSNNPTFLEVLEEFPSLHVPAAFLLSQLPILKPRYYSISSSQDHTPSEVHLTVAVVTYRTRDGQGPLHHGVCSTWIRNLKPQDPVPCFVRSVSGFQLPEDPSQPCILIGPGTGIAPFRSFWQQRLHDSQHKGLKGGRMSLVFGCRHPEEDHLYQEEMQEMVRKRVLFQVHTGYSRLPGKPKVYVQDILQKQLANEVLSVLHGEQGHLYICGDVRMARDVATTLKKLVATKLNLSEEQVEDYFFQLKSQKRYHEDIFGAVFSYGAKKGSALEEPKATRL
# Outline: (§1)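 Recombinant enzyme inhibition was read as [3H]L-citrulline formed from [3H]L-arginine. Each inhibitor was tested at seven concentrations in triplicate, with IC50 given as mean ± SD. Selectivity is the eNOS IC50 divided by the iNOS IC50.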
# [2] = Selectivity ratio of IC50 for bovine recombinant eNOS to IC50 for mouse recombinant iNOS
# Nitric oxide synthase 3 = biological target: T2, Nitric oxide synthase 3 (Bos taurus, UniProt P29473); test: Inhibition of bovine recombinant eNOS using [3H]L-arginine substrate assessed as formation of [3H]L-citruline by liquid scintillation counting analysis; outline: as §1
# T2 sequence (P29473 whole entry): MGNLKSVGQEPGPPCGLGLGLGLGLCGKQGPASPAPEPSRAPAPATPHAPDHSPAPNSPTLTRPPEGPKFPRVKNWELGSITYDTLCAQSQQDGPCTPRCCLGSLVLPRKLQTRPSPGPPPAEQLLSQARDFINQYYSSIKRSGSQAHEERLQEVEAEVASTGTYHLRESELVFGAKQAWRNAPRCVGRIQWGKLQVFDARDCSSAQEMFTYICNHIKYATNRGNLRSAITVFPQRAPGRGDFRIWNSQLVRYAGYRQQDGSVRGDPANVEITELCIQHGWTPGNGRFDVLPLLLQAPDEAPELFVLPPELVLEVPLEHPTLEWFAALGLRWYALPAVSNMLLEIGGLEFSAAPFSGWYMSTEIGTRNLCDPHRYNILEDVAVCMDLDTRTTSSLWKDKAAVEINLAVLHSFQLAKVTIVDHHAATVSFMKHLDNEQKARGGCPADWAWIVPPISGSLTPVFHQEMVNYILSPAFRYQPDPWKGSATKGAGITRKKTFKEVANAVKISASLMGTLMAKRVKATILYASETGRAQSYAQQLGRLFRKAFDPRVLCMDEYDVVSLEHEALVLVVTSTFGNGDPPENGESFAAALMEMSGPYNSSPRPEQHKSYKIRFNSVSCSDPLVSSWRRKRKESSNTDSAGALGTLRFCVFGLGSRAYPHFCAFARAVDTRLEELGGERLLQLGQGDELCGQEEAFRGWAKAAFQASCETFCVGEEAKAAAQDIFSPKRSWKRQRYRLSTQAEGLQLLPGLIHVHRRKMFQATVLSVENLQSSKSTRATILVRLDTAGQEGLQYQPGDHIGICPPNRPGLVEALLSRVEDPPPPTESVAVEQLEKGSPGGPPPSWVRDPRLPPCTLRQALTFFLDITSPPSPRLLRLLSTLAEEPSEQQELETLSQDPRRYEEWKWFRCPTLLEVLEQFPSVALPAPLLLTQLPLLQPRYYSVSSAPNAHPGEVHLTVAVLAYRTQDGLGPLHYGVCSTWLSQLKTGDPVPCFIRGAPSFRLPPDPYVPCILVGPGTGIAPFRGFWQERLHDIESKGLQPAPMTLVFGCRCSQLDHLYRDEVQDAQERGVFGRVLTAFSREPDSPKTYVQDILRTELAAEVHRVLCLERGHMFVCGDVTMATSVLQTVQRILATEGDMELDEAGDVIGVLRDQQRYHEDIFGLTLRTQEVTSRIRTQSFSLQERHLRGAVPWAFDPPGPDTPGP
# Rattus norvegicus [3] = species: Rattus norvegicus; test: Induction of NA-induced LPS-treated Sprague-Dawley rat mesenteric vascular artery vasoconstriction effect measured at 100 uM/30 mins preincubation relative to basal level; assay type: functional, organism-based
# Rattus norvegicus [4] = species: Rattus norvegicus; test: Reduction of Ach-mediated NO-dependent precontracted Sprague-Dawley rat mesenteric vascular artery vasorelaxation measured at 100 uM/30 mins preincubation; assay type: functional, organism-based
# Outline: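 Isolated SD rat mesenteric arteries precontracted with 10 μM NA to about 80% of maximal vasoconstriction. Preincubation 30 min at 100 μM, then dose-response to ACh (0.01–3 μM/30 s) for NO-dependent (eNOS-mediated) vasorelaxation, compared with control curve. Mean ± SEM of duplicates, four independent experiments; two-way repeated-measures ANOVA.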
# Rattus norvegicus [5] = species: Rattus norvegicus; test: Reduction of Ach-mediated NO-dependent precontracted Sprague-Dawley rat mesenteric vascular artery vasorelaxation measured at 1 uM/30 mins preincubation; assay type: functional, organism-based
# Outline: (§2)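 Mesenteric arteries were isolated from SD rats and precontracted to ~80% of maximal constriction with 10 μM NA. The inhibitor was preincubated for 30 min, then ACh dose-response curves were run (0.01–3 μM/30 s) against control, followed by L-NAME (100 μM). Data are mean ± SEM of duplicates from four independent experiments, analysed by two-way repeated-measures ANOVA.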
# Rattus norvegicus [6] = species: Rattus norvegicus; test: Induction of NA-induced LPS-treated Sprague-Dawley rat mesenteric vascular artery vasoconstriction effect measured at 1 uM/30 mins preincubation relative to basal level; assay type: functional, organism-based
# Outline: (§3)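 Mesenteric arteries came from SD rats injected with LPS. NA dose-response curves (10 nM–10 μM) were recorded before and after 30 min preincubation with inhibitor. Read-outs were peak perfusion pressure (mmHg) and duration as AUC (mmHg × sec). Data are mean ± SEM of duplicates from four independent experiments.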
# Rattus norvegicus [7] = species: Rattus norvegicus; test: Induction of NA-induced LPS-treated Sprague-Dawley rat mesenteric vascular artery vasoconstriction effect measured at 100 uM/30 mins preincubation; assay type: functional, organism-based; outline: as §3
# Rattus norvegicus [8] = species: Rattus norvegicus; test: Induction of NA-induced LPS-treated Sprague-Dawley rat mesenteric vascular artery vasoconstriction effect measured at 0.43 uM/30 mins preincubation; assay type: functional, organism-based; outline: as §3
# Rattus norvegicus [9] = species: Rattus norvegicus; test: Reduction of Ach-mediated NO-dependent precontracted Sprague-Dawley rat mesenteric vascular artery vasorelaxation measured at 0.43 uM/30 mins preincubation; assay type: functional, organism-based; outline: as §2
# Rattus norvegicus [10] = species: Rattus norvegicus; test: Induction of NA-induced LPS-treated Sprague-Dawley rat mesenteric vascular artery vasoconstriction effect measured at 0.43 uM/30 mins preincubation relative to basal level; assay type: functional, organism-based; outline: as §3
# Rattus norvegicus [11] = species: Rattus norvegicus; test: Reduction of Ach-mediated NO-dependent precontracted Sprague-Dawley rat mesenteric vascular artery vasorelaxation measured at 0.85 uM/30 mins preincubation; assay type: functional, organism-based; outline: as §2
# Rattus norvegicus [12] = species: Rattus norvegicus; test: Induction of NA-induced LPS-treated Sprague-Dawley rat mesenteric vascular artery vasoconstriction effect measured at 1 uM/30 mins preincubation; assay type: functional, organism-based; outline: as §3
# Rattus norvegicus [13] = species: Rattus norvegicus; test: Reduction of Ach-mediated NO-dependent precontracted Sprague-Dawley rat mesenteric vascular artery vasorelaxation measured at 1 to 1.2 uM/30 mins preincubation; assay type: functional, organism-based; outline: as §2
# Rattus norvegicus [14] = species: Rattus norvegicus; test: Reduction of Ach-mediated NO-dependent precontracted Sprague-Dawley rat mesenteric vascular artery vasorelaxation measured up to 0.7 uM/30 mins preincubation; assay type: functional, organism-based; outline: as §2
Structure (SMILES),IC50 [1] [µM],Ratio IC50 [2],IC50 (Nitric oxide synthase 3) [µM],other results
CC(=N)NCc1cccc(CNC(=O)CCCN)c1,> 10,,,
CC(=N)NCc1cccc(CNC(=O)CN)c1,> 10,,,
COC(=O)[C@@H](N)CCCNC(=N)N[N+](=O)[O-],,,,Activity (Rattus norvegicus [3]): Active; inhibition (Rattus norvegicus [4]): Active
CC(=N)NCc1cccc(CNC(=O)CCC(=O)O)c1,0.428,> 2300,> 1000,Activity (Rattus norvegicus [7]): Active; Activity (Rattus norvegicus [8]): Active; inhibition (Rattus norvegicus [9]): inactive; Activity (Rattus norvegicus [10]): Active; inhibition (Rattus norvegicus [4]): inactive; Activity (Rattus norvegicus [11]): Active; Activity (Rattus norvegicus [12]): Active; Activity (Rattus norvegicus [13]): Active; inhibition (Rattus norvegicus [14]): inactive
CC(=N)NCc1cccc(CNC(=O)CC(=O)O)c1,> 10,,,

# Now from value to compound, other results behind:
IC50 [1] [µM],Ratio IC50 [2],IC50 (Nitric oxide synthase 3) [µM],Structure (SMILES),other results
0.5,200,100,CC(=N)NCc1cccc(CN(Cc2ccc([N+](=O)[O-])cc2)Cc2ccc([N+](=O)[O-])cc2)c1,
0.1,300,30,CC(=N)NCc1cccc(CNCc2ccccc2[N+](=O)[O-])c1,
0.1,,,CC(=N)NCc1cccc(CN)c1 [1400W],inhibition (Rattus norvegicus [5]): inactive; Activity (Rattus norvegicus [6]): Active
> 10,,,CC(=N)NCc1cccc(CNC(=O)CCN)c1,
0.165,550,90.8,CC(=N)NCc1cccc(CNC(=O)c2ccc(C(=O)O)cc2)c1,
